Data set [1] in a line: Activity at alpha7-5HT3 chimera expressed in SHEP1 cells by FLIPR assay. The format is functional, cell-based. Conditions: Homo sapiens, SH-EP1. A digest of the protocol:
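Cell-based FLIPR functional assay in SH-EP1 cells expressing the α7-5HT3 chimera. Values are the average of at least five experiments for most compounds.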

Data set [2] has as its target Neuronal acetylcholine receptor subunit alpha-7 (Rattus norvegicus, UniProt Q05941). Put plainly: Displacement of [3H]MLA from alpha-7 nAChR in Sprague-Dawley rat brain homogenates. The format is tissue-based. A digest of the protocol:
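Rat brain homogenate binding assay with [3H]MLA as radioligand. Values are the average of two or more experiments.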
On the technique in general: Loss of bound radioactivity is the signal in a displacement assay; it reports binding, not function.

The nature of data set [3]: Metabolic stability in Sprague-Dawley rat liver microsomes after 1 hr. The class given is ADME, Microsome. Conditions: read-out: Stability. Summed up:
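Rat liver microsomes incubated with compound, in vitro metabolism; read-out is percent of parent remaining at 1 h.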
A general note: Microsomes from liver hold many membrane-bound enzymes, among them those of drug oxidation.

The nature of data set [4]: Clearance in rat constant infusion model. The format is ADME, organism-based. Conditions: in vivo, iv. Summed up: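 Clearance determined in a rat constant infusion model.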
The nature of data set [5]: Oral bioavailability in rat constant infusion model. Conditions: in vivo. The format is ADME, organism-based. Summed up: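 Rat clearance and oral bioavailability derived from a constant infusion model.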
The target of data set [6] is Neuronal acetylcholine receptor; alpha3/beta4 (Homo sapiens, UniProt P30926+P32297). Briefly: Inhibition of alpha-3-beta-4 nAChR expressed in SHSY5Y cells by FLIPR assay. The format is functional, cell-based, SH-SY5Y. Summed up:
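FLIPR cell-based functional assay in SH-SY5Y cells, which carry α3β4-containing ganglion-type nAChRs; tested for agonist and antagonist activity; IC50 in µM.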

In data set [7] the target is Acetylcholine receptor; alpha1/beta1/delta/gamma (Homo sapiens, UniProt P02708+P07510+P11230+Q07001). Put plainly: Inhibition of alpha-1-beta-1-gamma-delta nAChR expressed in TE671cells by FLIPR assay. The class given is functional, cell-based, TE-671. A digest of the protocol:
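Functional FLIPR read-out in TE671 cells expressing native muscle-type α1β1γδ nAChR, cell-based; tested for agonist and antagonist activity; IC50 in µM.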

Data set [8] addresses T1, hERG (Homo sapiens, UniProt Q12809). Briefly: Inhibition of hERG expressed in HEK293 cells at 2 uM by patch clamp assay. Conditions: HEK293 cells that express hERG. The class given is toxicity, cell-based. Summed up: (§1)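 hERG current (IKr) in HEK cells recorded by patch clamp; compound applied at 2 and 20 µM; % block of current reported at each concentration.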
Background: Block of hERG is tested as a sign of cardiac risk.

Data set [9] addresses T1, hERG. Put plainly: Inhibition of hERG expressed in HEK293 cells at 20 uM by patch clamp assay. The format is toxicity, cell-based. Conditions: HEK293 cells that express hERG. Summed up:
as §1

Another data set concerns the target Cytochrome P450 2D6 (Homo sapiens, UniProt P10635). Briefly: Inhibition of CYP2D6. The format is ADME.
Data set [10] can be described thus: Half life in human liver microsome. The format is ADME. Conditions: liver microsomes.
For data set [11], the target named is Serotonin 3 (5-HT3) receptor. Briefly: Binding affinity to 5HT3 receptor. The class given is protein-complex assay, Homo sapiens.
For data set [12], the target named is Serotonin 3 (5-HT3) receptor. Put plainly: Activity at 5HT3 receptor expressed in SHEP1 cells by FLIPR assay. The class given is functional, cell-based, Homo sapiens. A digest of the protocol:
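Cell-based FLIPR functional assay in SH-EP1 cells expressing 5-HT3.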

The nature of data set [13]: Half life in Sprague-Dawley rat liver microsome. The format is ADME. Conditions: liver microsomes.
The target of data set [14] is Neuronal acetylcholine receptor; alpha4/beta2 (Rattus norvegicus) (UniProt P09483+P12390). Put plainly: Inhibition of [3H]cytisine binding to alpha4beta2 nAChR in rat brain homogenate at 1 uM. The format is tissue-based. A digest of the protocol:
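Radioligand displacement in rat brain homogenate with [³H]cytisine as the α4β2 ligand; test compound at 1 µM; value reported as % block of binding.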

T1 sequence (Q12809 whole entry): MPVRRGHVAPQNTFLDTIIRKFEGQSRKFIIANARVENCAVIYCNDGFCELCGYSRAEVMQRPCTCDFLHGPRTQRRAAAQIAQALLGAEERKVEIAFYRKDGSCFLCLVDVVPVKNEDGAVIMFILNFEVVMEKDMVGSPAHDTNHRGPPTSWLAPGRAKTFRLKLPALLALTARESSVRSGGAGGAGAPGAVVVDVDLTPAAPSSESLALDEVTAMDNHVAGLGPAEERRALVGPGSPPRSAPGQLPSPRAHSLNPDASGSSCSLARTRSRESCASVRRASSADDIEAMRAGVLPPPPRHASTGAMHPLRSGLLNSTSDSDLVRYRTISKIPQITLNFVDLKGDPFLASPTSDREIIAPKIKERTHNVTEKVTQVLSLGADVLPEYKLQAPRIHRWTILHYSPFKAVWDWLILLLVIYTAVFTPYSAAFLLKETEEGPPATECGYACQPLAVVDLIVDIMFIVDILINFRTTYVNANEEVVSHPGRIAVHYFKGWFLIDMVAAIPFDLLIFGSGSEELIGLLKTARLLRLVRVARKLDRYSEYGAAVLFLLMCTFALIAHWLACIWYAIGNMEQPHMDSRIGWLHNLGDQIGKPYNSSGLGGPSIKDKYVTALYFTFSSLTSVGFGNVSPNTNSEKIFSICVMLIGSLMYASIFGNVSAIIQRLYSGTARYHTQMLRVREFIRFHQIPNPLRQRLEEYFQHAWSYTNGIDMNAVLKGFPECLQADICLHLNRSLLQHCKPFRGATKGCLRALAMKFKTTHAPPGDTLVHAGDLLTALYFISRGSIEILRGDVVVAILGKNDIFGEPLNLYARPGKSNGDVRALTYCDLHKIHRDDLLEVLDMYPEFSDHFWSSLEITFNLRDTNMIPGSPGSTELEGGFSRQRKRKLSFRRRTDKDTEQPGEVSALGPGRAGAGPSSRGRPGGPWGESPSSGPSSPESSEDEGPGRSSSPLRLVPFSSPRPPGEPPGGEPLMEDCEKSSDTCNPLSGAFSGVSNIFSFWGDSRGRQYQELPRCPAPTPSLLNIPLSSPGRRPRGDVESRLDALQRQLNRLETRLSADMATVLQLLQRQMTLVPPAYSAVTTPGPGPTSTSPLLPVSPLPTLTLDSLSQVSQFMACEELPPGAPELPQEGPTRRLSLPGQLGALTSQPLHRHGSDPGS
Chain of Neuronal acetylcholine receptor subunit alpha-7 (Q05941 whole entry): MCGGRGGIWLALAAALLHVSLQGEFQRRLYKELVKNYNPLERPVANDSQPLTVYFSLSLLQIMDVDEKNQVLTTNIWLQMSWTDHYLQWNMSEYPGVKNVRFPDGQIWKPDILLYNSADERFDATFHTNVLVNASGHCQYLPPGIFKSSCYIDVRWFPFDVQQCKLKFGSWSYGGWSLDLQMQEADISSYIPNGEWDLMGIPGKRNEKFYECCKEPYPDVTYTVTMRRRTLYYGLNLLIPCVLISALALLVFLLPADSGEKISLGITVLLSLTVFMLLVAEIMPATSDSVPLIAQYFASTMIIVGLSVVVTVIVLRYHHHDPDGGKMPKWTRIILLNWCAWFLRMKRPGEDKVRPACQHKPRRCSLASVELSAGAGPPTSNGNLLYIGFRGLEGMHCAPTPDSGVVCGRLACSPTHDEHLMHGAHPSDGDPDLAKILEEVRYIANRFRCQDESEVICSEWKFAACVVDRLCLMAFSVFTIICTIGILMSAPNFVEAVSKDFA
Chain of Acetylcholine receptor; alpha1/beta1/delta/gamma (P02708 whole entry): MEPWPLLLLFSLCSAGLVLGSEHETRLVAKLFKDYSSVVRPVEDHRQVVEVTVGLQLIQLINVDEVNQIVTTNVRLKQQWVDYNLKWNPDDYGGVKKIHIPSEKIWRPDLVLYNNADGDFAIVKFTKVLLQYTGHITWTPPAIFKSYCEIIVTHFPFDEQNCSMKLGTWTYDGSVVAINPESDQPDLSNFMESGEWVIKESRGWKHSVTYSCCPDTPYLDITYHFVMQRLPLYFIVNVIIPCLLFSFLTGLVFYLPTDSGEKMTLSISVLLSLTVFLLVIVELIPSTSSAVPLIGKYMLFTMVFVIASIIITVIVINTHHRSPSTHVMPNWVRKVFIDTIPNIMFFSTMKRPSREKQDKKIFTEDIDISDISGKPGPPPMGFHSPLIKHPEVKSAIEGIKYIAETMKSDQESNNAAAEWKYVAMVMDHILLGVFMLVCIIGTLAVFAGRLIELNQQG
Chain of Acetylcholine receptor; alpha1/beta1/delta/gamma (P07510 whole entry): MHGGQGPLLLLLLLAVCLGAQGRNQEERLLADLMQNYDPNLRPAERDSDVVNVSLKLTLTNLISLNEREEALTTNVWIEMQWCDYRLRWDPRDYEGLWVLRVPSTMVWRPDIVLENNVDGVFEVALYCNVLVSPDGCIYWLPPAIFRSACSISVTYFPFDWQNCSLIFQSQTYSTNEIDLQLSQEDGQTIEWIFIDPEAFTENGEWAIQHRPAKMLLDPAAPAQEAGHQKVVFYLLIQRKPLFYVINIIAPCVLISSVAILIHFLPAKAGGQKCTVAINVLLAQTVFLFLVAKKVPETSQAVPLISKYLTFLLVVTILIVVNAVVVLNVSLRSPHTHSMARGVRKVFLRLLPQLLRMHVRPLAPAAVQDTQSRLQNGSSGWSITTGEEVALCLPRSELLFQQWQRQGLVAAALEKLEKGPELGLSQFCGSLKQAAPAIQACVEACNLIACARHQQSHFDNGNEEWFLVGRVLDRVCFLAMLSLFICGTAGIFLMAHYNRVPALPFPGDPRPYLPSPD
Chain of Acetylcholine receptor; alpha1/beta1/delta/gamma (P11230 whole entry): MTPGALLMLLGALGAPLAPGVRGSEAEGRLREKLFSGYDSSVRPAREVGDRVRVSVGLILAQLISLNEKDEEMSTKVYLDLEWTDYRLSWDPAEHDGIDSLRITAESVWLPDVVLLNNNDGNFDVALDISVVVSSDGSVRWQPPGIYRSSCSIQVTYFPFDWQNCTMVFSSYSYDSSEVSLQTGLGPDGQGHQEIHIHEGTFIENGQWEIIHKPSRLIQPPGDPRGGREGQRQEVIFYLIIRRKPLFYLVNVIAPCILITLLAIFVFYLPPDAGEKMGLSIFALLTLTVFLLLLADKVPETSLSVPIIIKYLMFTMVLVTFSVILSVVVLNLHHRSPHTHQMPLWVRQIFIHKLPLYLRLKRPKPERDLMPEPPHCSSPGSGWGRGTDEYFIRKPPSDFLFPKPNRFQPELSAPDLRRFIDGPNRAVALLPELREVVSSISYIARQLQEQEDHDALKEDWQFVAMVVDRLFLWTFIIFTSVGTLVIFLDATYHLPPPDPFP
Chain of Acetylcholine receptor; alpha1/beta1/delta/gamma (Q07001 whole entry): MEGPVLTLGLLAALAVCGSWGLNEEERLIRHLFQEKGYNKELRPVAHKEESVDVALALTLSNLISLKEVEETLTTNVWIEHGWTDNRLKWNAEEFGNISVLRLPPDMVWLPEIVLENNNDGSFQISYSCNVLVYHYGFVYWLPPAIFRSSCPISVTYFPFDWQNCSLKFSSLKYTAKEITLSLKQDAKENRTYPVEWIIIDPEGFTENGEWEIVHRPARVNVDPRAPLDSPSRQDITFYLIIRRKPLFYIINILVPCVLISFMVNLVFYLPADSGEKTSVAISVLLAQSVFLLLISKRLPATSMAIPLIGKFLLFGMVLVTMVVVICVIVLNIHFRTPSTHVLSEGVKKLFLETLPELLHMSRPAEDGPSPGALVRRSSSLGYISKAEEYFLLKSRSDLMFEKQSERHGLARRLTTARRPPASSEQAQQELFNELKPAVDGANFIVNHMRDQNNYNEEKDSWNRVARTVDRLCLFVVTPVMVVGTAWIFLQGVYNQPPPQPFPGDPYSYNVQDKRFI
Chain of Cytochrome P450 2D6 (P10635 whole entry): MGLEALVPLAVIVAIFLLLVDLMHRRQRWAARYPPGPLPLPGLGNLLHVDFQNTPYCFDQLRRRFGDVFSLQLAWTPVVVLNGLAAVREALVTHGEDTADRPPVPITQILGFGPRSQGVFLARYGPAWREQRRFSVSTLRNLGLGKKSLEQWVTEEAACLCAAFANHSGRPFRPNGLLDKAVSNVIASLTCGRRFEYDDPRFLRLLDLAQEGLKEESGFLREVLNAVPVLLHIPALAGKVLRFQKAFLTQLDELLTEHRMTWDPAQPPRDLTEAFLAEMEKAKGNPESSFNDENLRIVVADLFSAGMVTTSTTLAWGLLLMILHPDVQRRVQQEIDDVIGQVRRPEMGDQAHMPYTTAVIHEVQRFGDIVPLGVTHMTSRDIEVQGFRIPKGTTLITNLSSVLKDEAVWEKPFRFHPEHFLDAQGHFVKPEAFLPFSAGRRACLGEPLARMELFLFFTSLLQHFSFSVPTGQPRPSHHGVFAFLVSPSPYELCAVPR

One may read the EC50 as the concentration giving half of the maximal effect. Higher therefore signals lower potency in that assay. As a reminder, the Ki is the equilibrium dissociation constant of an inhibitor or competing ligand from its target. High values mean lower affinity, low ones higher affinity. The compound `O=C(N[C@H]1CN2CCC1CC2)c1ccc2c(c1)CCO2` showed an EC50 in [1] of 77 nM. The Ki in [2] stood at 15 nM.
In data set [1], `O=C(N[C@H]1CN2CCC1CC2)c1cc2occc2cn1` displayed an EC50 of 374 nM. This compound showed a Ki in [2] of 50 nM. Moreover, in data set [3], the remaining at 1 h came out at 40%.
For `O=C(N[C@H]1CN2CCC1CC2)c1ccc2[nH]ccc2c1`, the EC50 in data set [1] is 550 nM.
As to `O=C(N[C@H]1CN2CCC1CC2)c1cc2ccsc2cn1`, in data set [1], a half-maximal effect (EC50) was put at 100 nM. Further, the Ki in data set [2] came out at 6.3 nM. Further, the remaining at 1 h in [3] is 7%.
On to `O=C(N[C@H]1CN2CCC1CC2)c1cc2sccc2cn1`, for which the EC50 in data set [1] is 81 nM. Besides, the remaining at 1 h in data set [3] amounted to 7%.
The term clearance denotes the volume of plasma or blood freed of the substance per unit of time. The low end stands for inefficient removal, the high end for efficient removal. For orientation: bioavailability means dose-corrected exposure relative to a reference, in per cent. Higher therefore signals much systemic uptake. As usually defined, the IC50 is the concentration that inhibits the measured activity by half. A high value points to lower potency. Usually inhibition stands for the share of the control response that was lost under treatment. Low readings indicate a response near the control, high ones a response far below the control. Broadly, the half-life is how long it takes for the measured level to halve. Read a high half-life as slow decline. Consider `O=C(N[C@H]1CN2CCC1CC2)c1ccc2ccoc2c1`, for which the clearance in data set [4] is 58 mL/min/kg. In data set [5], the bioavailability was 76%. In addition, a half-maximal response in [1] (EC50) required 86 nM. Moreover, the results for the Ki in data set [2], in data set [11] and in data set [12] were 12.5 nM, 310 nM and 962 nM, respectively. In addition, the IC50 is 81000 nM in data set [6], greater than 100000 nM in data set [7] and greater than 10000 nM on Cytochrome P450 2D6. On hERG [8], testing at 2 µM gave an inhibition of 2%. On hERG [9], this compound returned an inhibition at 20 µM of 29%. For the same compound, the half-life in [10] is greater than 2 h. Further, the remaining at 1 h in [3] was found to be 69%.
On to `O=C(N[C@H]1CN2CCC1CC2)c1ccc2cc[nH]c2c1`, for which the midpoint of the response in [1], the EC50, lay at 100 nM. Further, in data set [3], the remaining at 1 h is 14%.
For `O=C(N[C@H]1CN2CCC1CC2)c1cnc2occc2c1`, the EC50 in data set [1] was greater than 10000 nM.
Regarding `O=C(N[C@H]1CN2CCC1CC2)c1ccc2sccc2c1`, a half-maximal response in [1] (EC50) required 55 nM. The same compound had a Ki in data set [2] of 6.9 nM. Moreover, in data set [3], the remaining at 1 h is 6%.
In turn, `O=C(N[C@H]1CN2CCC1CC2)c1ccc2occc2c1` returned a clearance in data set [4] of 39 mL/min/kg. In data set [5], the bioavailability stood at 88%. Moreover, the half-life in data set [13] and in [10] was greater than 2 h each time. Also, the EC50 in data set [1] was determined as 47 nM. Besides, the results for the Ki in data set [2], in [11] and in [12] were 1.6 nM, 663 nM and 580 nM, respectively. For the same compound, the IC50 was greater than 100000 nM in data set [6], greater than 100000 nM in data set [7] and 3600 nM at Cytochrome P450 2D6. Also, the inhibition in data set [14] was 5%. Also, at 2 µM the inhibition against hERG [8] was 2%. This compound registered an inhibition at 20 µM against hERG [9] of 33%. In addition, in data set [3], the remaining at 1 h turned out to be 77%.
Regarding `O=C(N[C@H]1CN2CCC1CC2)c1ccc(Cl)cc1` [PNU-282987], the clearance in data set [4] amounted to 30 mL/min/kg. The compound further returned a bioavailability in data set [5] of 74%. The half-life in [13] and in data set [10] was greater than 2 h in each case. Besides, in data set [1], the 50% effective concentration (EC50) amounted to 128 nM. The Ki in data set [2] worked out at 24 nM; in data set [11], 1660 nM; in [12], 4540 nM. Besides, the IC50 in data set [6] is greater than 60000 nM; in data set [7], greater than 60000 nM; against Cytochrome P450 2D6, greater than 3000 nM. The compound also had an inhibition in [14] of 14%. In addition, at hERG [8], 2 µM produced 11% inhibition. For the same compound, 20 µM produced 57% inhibition against hERG [9]. The remaining at 1 h in data set [3] turned out to be 96%.
In [1], `O=C(N[C@H]1CN2CCC1CC2)c1cc2cc[nH]c2cn1` showed an EC50 of 1170 nM. In addition, in data set [3], the remaining at 1 h came to 29%.
`O=C(N[C@H]1CN2CCC1CC2)c1ccc2c(c1)CCN2` displayed an EC50 in [1] of 600 nM. Besides, in [2], affinity was put at a Ki of 83 nM.
`O=C(N[C@H]1CN2CCC1CC2)c1ccc2ccoc2n1` returned a concentration for a half-maximal effect (EC50) in data set [1] greater than 10000 nM.
Regarding `O=C(N[C@H]1CN2CCC1CC2)c1ccc2ccsc2c1`, the EC50 in data set [1] came out at 48 nM. In addition, the Ki in data set [2] stood at 2.1 nM; in data set [11], 174 nM; in data set [12], 188 nM. The half-inhibitory concentration (IC50) was 38000 nM in data set [6] and greater than 100000 nM in data set [7]. The same compound displayed an inhibition at 2 µM at hERG [8] of 13%. This compound had an inhibition at 20 µM against hERG [9] of 65%. For the same compound, the remaining at 1 h in [3] is 29%.

For the origin of these results see ChEMBL document CHEMBL1138064, “Discovery of N-[(3R)-1-azabicyclo[2.2.2]oct-3-yl]furo[2,3-c]pyridine-5-carboxamide, an agonist of the alpha7 nicotinic acetylcholine receptor, for the potential treatment of cognitive deficits in schizophrenia: synthesis and structure--activity relationship” (J Med Chem, 2006).
